Measurements gathered from unrelated publications.
Each line is one published result; the experiments were not run side by side.
Observed: cell growth or viability

For `C=C1CC[C@@H]2[C@](C)(CO)[C@H](O)CC[C@@]2(C)[C@@H]1C/C=C1/C(=O)OC[C@H]1O`, the IC50 was 5.08 µM (SW480; MTT; 24 h).
For `O=C(NO)c1ccc(Cn2cnc3c(Nc4ccc(F)c(Cl)c4)ncnc32)cc1`, the IC50 was 2.69 µM (MM1.S; MTT; 72 h).
The IC50 of `COc1cccc2c1C(=O)c1c(O)c3c(c(O)c1C2=O)C[C@@](O)(C(=O)CO)C[C@@H]3O[C@H]1C[C@H](N)[C@H](O)[C@H](C)O1` is reported as 0.166 µM (HGC-27; 96 h).
The IC50 of `NNc1nc2c(Cl)cc(Cl)cc2c(=O)n1-c1ccccc1` is reported as over 200 µM (SW480; MTT; 48 h).
The IC50 of `COc1cccc2c1C(=O)c1c(O)c3c(c(O)c1C2=O)C[C@@](O)(C(=O)CO)C[C@@H]3O[C@H]1C[C@H](N)[C@H](O)[C@H](C)O1` is reported as 0.79 µM (SW480; MTT; 24 h).
`Cc1ccc(NNc2nc3c(Cl)cc(Cl)cc3c(=O)n2-c2ccccc2)cc1` gave an IC50 of 132 µM (SW480; MTT; 48 h).
The IC50 of `Cc1cc2c(C(=O)O)cccc2n1-c1nc2c(c(NCc3ccccc3)n1)CCCN2` is reported as 0.9 µM (MM1.S; 72 h).
The IC50 of `O=c1c2cc(Cl)cc(Cl)c2nc(NNc2cccc(Cl)c2)n1-c1ccccc1` is reported as over 200 µM (SW480; MTT; 48 h).
For `CC1(P2(=O)CCCCC2)C=CCC=C1`, the IC50 was over 100 µM (SW480; MTT; 72 h).
For `NNc1nc2c(Cl)cc(Cl)cc2c(=O)n1-c1ccc(Cl)cc1`, the IC50 was over 200 µM (SW480; MTT; 48 h).
With `COc1ccc(Nc2ncnc3c2ncn3Cc2ccc(C(=O)Nc3ccccc3N)cc2)cc1` the IC50 was 15.8 µM (MM1.S; MTT; 72 h).
With `CCCN1CC(Oc2ccc([C@@H]3c4[nH]c5ccccc5c4C[C@@H](C)N3CC(C)(C)F)cc2)C1` the IC50 was 0.126 µM (CAMA-1).
The IC50 of `CC(=O)Nc1ccc(O)cc1` is reported as 28.6 µM (THLE-2; MTT).
`CS(=O)(=O)CCNCc1ccc(-c2ccc3ncnc(Nc4ccc(OCc5cccc(F)c5)c(Cl)c4)c3c2)o1` gave an IC50 of 0.0572 µM (NCI-N87; ATP luminescence).
With `Cc1nc(Nc2ncc(C(=O)Nc3c(C)cccc3Cl)s2)cc(N2CC[C@H](O)C2)n1` the IC50 was over 10 µM (Toledo; ATP luminescence; 72 h).
`O=C(NO)c1ccc(Cn2cnc3c(Nc4ccc(Br)cc4F)ncnc32)cc1` gave an IC50 of 1.87 µM (MM1.S; MTT; 72 h).
`O=C(NO)Nc1nc2c(Cl)cc(Cl)cc2c(=O)n1-c1ccc(Cl)cc1` gave an IC50 of over 200 µM (SW480; MTT; 48 h).
With `O=C(NO)c1ccc(Cn2cnc3c(Nc4cccc([N+](=O)[O-])c4)ncnc32)cc1` the IC50 was 1.56 µM (MM1.S; MTT; 72 h).
`NNc1nc2ccc(Br)cc2c(=O)n1-c1ccc(F)cc1` gave an IC50 of 14.7 µM (SW480; MTT; 48 h).
For `O=P1(c2ccccc2)CCCCC1`, the IC50 was over 100 µM (SW480; MTT; 72 h).
`O=C(NO)Nc1nc2c(Cl)cc(Cl)cc2c(=O)n1-c1ccccc1` gave an IC50 of over 200 µM (SW480; MTT; 48 h).
`CCOc1cc2ncc(C#N)c(Nc3ccc(OCc4ccccn4)c(Cl)c3)c2cc1NC(=O)/C=C/CN(C)C` has an IC50 of 0.0185 µM (NCI-N87; ATP luminescence).
